Activity calls are given as the source filed them. No cut-off for these calls is given here.
Tests used:
[1] = tested on: Human immunodeficiency virus 1; assay: Antiviral activity against CCR5-dependent HIV1 SF162 infected in human TZM-bl cells assessed as reduction in virus infection incubated for 48 hrs by luciferase reporter gene based viral neutralization assay; assay type: functional; settings: Human immunodeficiency virus 1, SF162, TZM-bl
Method in brief: (§1)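 Env-pseudotyped viruses made in 293T cells by proviral DNA transfection and titred by luciferase in TZM-bl cells. 200 TCID50 of virus preincubated 1 h at 37 °C with serially diluted compound (10 to 0.001 μM) in D-MEM/10% FBS. 10^4 TZM-bl cells per well with 15 μg/mL DEAE-dextran were then added, 37 °C, 48 h and 72 h. Four replicates per point. Luciferase read-out.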

[2] = tested on: Human immunodeficiency virus 1; assay: Antiviral activity against CCR5-dependent HIV1 clade B isolate QH0692 infected in human TZM-bl cells assessed as reduction in virus infection incubated for 48 hrs by luciferase reporter gene based viral neutralization assay; assay type: functional; settings: Human immunodeficiency virus 1, clade B isolate QH0692, TZM-bl; method in brief: as §1
[3] = tested on: Human immunodeficiency virus 1; assay: Antiviral activity against CCR5-dependent HIV1 clade B isolate 6535 infected in human TZM-bl cells assessed as reduction in virus infection incubated for 48 hrs by luciferase reporter gene based viral neutralization assay; assay type: functional; settings: Human immunodeficiency virus 1, clade B isolate 6535, TZM-bl; method in brief: as §1
[4] = tested on: Human immunodeficiency virus 1; assay: Antiviral activity against CCR5-dependent HIV1 clade B isolate PVO infected in human TZM-bl cells assessed as reduction in virus infection incubated for 48 hrs by luciferase reporter gene based viral neutralization assay; assay type: functional; settings: Human immunodeficiency virus 1, clade B isolate PVO; method in brief: as §1
[5] = tested on: Human immunodeficiency virus 1; assay: Antiviral activity against CCR5-dependent HIV1 clade B isolate AC10 infected in human TZM-bl cells assessed as reduction in virus infection incubated for 48 hrs by luciferase reporter gene based viral neutralization assay; assay type: functional; settings: Human immunodeficiency virus 1, clade B isolate AC10, 48 h; method in brief: as §1
[6] = tested on: Human immunodeficiency virus 1; assay: Antiviral activity against CCR5-dependent HIV1 cladC isolate ZM214 infected in human TZM-bl cells assessed as reduction in virus infection incubated for 48 hrs by luciferase reporter gene based viral neutralization assay; assay type: functional; settings: Human immunodeficiency virus 1, cladC isolate ZM214, TZM-bl; method in brief: as §1
[7] = tested on: Vesicular stomatitis virus; assay: Antiviral activity against VSV G SVA.MLV#922 infected in human TZM-bl cells assessed as reduction in virus infection incubated for 48 hrs by luciferase reporter gene based viral neutralization assay; assay type: functional; settings: G SVA.MLV#922, TZM-bl; method in brief: as §1
[8] = tested on: Human immunodeficiency virus 1; assay: Antiviral activity against CXCR4-dependent HIV1 HXB2 infected in human TZM-bl cells assessed as reduction in virus infection incubated for 48 hrs by luciferase reporter gene based viral neutralization assay; assay type: functional; settings: Human immunodeficiency virus 1, HXB2, TZM-bl; method in brief: as §1
[9] = tested on: Human immunodeficiency virus 1; assay: Antiviral activity against CCR5-dependent HIV1 SF162 infected in human TZM-bl cells assessed as reduction in virus infection incubated for 72 hrs by luciferase reporter gene based viral neutralization assay; assay type: functional, organism-based
Method in brief: (§2)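 Single-round infection of TZM-bl cells with env-pseudotyped virus at 200 TCID50, preincubated 1 h at 37 °C with serial compound dilutions (10 to 0.001 μM) in D-MEM with 10% FBS. TZM-bl cells (10^4/well) carrying 15 μg/mL DEAE-dextran were then added and cultured 48 and 72 h at 37 °C, 5% CO2. Luciferase RLU were read in four replicates per point. IC90 was the 90% RLU drop versus virus-only wells, minus cell-only background.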

[10] = tested on: Human immunodeficiency virus 1; assay: Antiviral activity against CCR5-dependent HIV1 clade B isolate QH0692 infected in human TZM-bl cells assessed as reduction in virus infection incubated for 72 hrs by luciferase reporter gene based viral neutralization assay; assay type: functional, organism-based; method in brief: as §2
[11] = tested on: Human immunodeficiency virus 1; assay: Antiviral activity against CCR5-dependent HIV1 clade B isolate 6535 infected in human TZM-bl cells assessed as reduction in virus infection incubated for 72 hrs by luciferase reporter gene based viral neutralization assay; assay type: functional, organism-based; method in brief: as §2
[12] = tested on: Human immunodeficiency virus 1; assay: Antiviral activity against CCR5-dependent HIV1 clade B isolate PVO infected in human TZM-bl cells assessed as reduction in virus infection incubated for 72 hrs by luciferase reporter gene based viral neutralization assay; assay type: functional, organism-based; method in brief: as §2
[13] = tested on: Human immunodeficiency virus 1; assay: Antiviral activity against CCR5-dependent HIV1 clade B isolate AC10 infected in human TZM-bl cells assessed as reduction in virus infection incubated for 72 hrs by luciferase reporter gene based viral neutralization assay; assay type: functional, organism-based; method in brief: as §2
[14] = tested on: Human immunodeficiency virus 1; assay: Antiviral activity against CCR5-dependent HIV1 cladC isolate ZM214 infected in human TZM-bl cells assessed as reduction in virus infection incubated for 72 hrs by luciferase reporter gene based viral neutralization assay; assay type: functional, organism-based; method in brief: as §2
[15] = tested on: Vesicular stomatitis virus; assay: Antiviral activity against VSV G SVA.MLV#922 infected in human TZM-bl cells assessed as reduction in virus infection incubated for 72 hrs by luciferase reporter gene based viral neutralization assay; assay type: functional, organism-based; method in brief: as §1
[16] = tested on: Human immunodeficiency virus 1; assay: Antiviral activity against CXCR4-dependent HIV1 HXB2 infected in human TZM-bl cells assessed as reduction in virus infection incubated for 72 hrs by luciferase reporter gene based viral neutralization assay; assay type: functional, organism-based; method in brief: as §2
TZM [17] = assay: Toxicity in human TZM-bl cells assessed as reduction in cell proliferation at 10 uM incubated for 48 hrs by trypan blue staining based assay
TZM [18] = assay: Toxicity in human TZM-bl cells assessed as reduction in cell proliferation at 10 uM incubated for 72 hrs by trypan blue staining based assay

Row | SMILES | IC90 [1] [nM] | IC90 [2] [nM] | IC90 [3] [nM] | IC90 [4] [nM] | IC90 [5] [nM] | IC90 [6] [nM] | IC90 [7] [nM] | IC90 [8] [nM] | Activity [9] | Activity [10] | Activity [11] | Activity [12] | Activity [13] | Activity [14] | Activity [15] | Activity [16] | Activity (TZM [17]) | Activity (TZM [18])
1 | Cc1nnc(C(C)C)n1[C@H]1C[C@H]2CC[C@@H](C1)N2CC[C@H](NC(=O)C1CCC(F)(F)CC1)c1ccccc1 [MARAVIROC] | 80 to 470 | 80 to 470 | 80 to 470 | 80 to 470 | 80 to 470 | 80 to 470 | > 10000 | > 10000 | Active | Active | Active | Active | Active | Active | Active | Active |  | 
2 | Cc1nnc(C(C)C)n1[C@@H]1C[C@H]2CC[C@@H](C1)N2CC[C@H](NC(=O)C1CCC(F)(F)CC1)c1ccccc1 [MARAVIROC] |  |  |  |  |  |  |  |  |  |  |  |  |  |  |  |  | Non-Toxic | Non-Toxic
3 | Cc1nnc(C(C)C)n1N1CC2CCCC(C1)N2CC[C@H](NC(=O)C1CCC(F)(F)CC1)c1ccccc1 | 90 to 3540 | 90 to 3540 | 90 to 3540 | 90 to 3540 | 90 to 3540 | 90 to 3540 | > 10000 | > 10000 | Active | Active | Active | Active | Active | Active | Active | Active | Non-Toxic | Non-Toxic
4 | Cc1nnc(C(C)C)n1N1CC2CCC(C1)N2CC[C@H](NC(=O)C1CCC(F)(F)CC1)c1ccccc1 | 20 to 1520 | 20 to 1520 | 20 to 1520 | 20 to 1520 | 20 to 1520 | 20 to 1520 | > 10000 | > 10000 | Active | Active | Active | Active | Active | Active | Active | Active | Non-Toxic | Non-Toxic

Source: ChEMBL document CHEMBL4138064, “Diazabicyclo analogues of maraviroc: synthesis, modeling, NMR studies and antiviral activity” (Medchemcomm, 2017)
